Reference: ChEMBL document CHEMBL1129293 (J Med Chem, 1996)

How the values were obtained:
[1] = target: D(1A) dopamine receptor (Rattus norvegicus) (UniProt P18901); experiment: Affinity towards Dopamine receptor D1 was evaluated in rat striatal membrane using [3H]SCH-23,390 as radioligand; assay type: cell membranes; details: Striatum
Outline: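 Male Sprague-Dawley rats, 200–400 g; striatum dissected from coronal slices, used fresh or held at -70 °C. Membranes homogenized and twice centrifuged at 27000g in ice-cold 50 mM HEPES, 4.0 mM MgCl2, pH 7.4, final ca. 2.0 mg wet weight/mL. Incubation with [3H]SCH23390 at 37 °C for 15 min; bound radioactivity by liquid scintillation; protein by Lowry.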

[2] = target: D(2) dopamine receptor (Rattus norvegicus) (UniProt P61169); experiment: Affinity towards Dopamine receptor D2 was evaluated in rat striatal membrane using [3H]spiperone as radioligand; assay type: cell membranes; details: Striatum
D(1A) dopamine receptor = D(1A) dopamine receptor (Rattus norvegicus, UniProt P18901); experiment: Effective concentration was determined for the adenylate cyclase activity in rat striatal tissue as a measure of Dopamine receptor D1 functional activity; assay type: tissue-based, Striatum
Rattus norvegicus = species: Rattus norvegicus; experiment: Evaluated for the maximum stimulation of adenylate cyclase in rat striatal tissue with respect to the maximum stimulation caused by dopamine; assay type: functional, Striatum

Chain of D(2) dopamine receptor (Rattus norvegicus) (P61169 whole entry): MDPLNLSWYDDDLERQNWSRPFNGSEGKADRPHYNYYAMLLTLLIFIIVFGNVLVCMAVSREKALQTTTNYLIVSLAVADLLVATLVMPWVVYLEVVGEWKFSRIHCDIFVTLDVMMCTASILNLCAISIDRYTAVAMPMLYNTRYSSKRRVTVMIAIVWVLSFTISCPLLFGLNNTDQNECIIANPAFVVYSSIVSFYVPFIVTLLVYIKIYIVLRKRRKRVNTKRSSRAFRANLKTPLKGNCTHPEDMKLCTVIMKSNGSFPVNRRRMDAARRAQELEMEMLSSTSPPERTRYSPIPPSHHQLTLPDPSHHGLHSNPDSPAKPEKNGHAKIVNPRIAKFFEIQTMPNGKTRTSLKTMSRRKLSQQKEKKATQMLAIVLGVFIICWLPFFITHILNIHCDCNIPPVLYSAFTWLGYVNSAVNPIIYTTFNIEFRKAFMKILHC
Chain of D(1A) dopamine receptor (Rattus norvegicus) (P18901 whole entry): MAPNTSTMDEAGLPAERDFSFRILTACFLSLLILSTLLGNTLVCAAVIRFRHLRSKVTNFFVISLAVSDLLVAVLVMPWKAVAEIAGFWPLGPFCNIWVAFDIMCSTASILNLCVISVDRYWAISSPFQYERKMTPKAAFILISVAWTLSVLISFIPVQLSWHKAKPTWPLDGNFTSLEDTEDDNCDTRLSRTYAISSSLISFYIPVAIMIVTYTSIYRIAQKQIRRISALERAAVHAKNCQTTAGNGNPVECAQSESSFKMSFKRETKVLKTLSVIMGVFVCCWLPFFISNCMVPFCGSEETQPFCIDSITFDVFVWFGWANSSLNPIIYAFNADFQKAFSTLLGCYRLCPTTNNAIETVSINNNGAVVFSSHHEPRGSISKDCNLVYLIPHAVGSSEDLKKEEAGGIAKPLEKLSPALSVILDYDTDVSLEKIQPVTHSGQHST
Chain of D(1A) dopamine receptor (P18901 whole entry): as above

Compound | K0.5 [1] [nM] | K0.5 [2] [nM] | EC50 (D(1A) dopamine receptor) [µM] | Stimulation (Rattus norvegicus) [%]
Oc1ccc([C@@H]2CNCc3sccc32)cc1O | 61 | 142 | 0.7 | 120
NCCc1ccc(O)c(O)c1 [DOPAMINE] | 267 | – | – | 100
C=CCN1CCc2c(cc(O)c(O)c2Cl)[C@@H](c2ccccc2)C1 | 4 | 73 | – | 94
Oc1cc2c(cc1O)[C@H]1c3ccccc3CN[C@@H]1CC2 [DIHYDREXIDINE] | 2.3 | 43.8 | – | 120
Oc1cc2c(cc1O)[C@@H]1c3ccccc3CN[C@@H]1CC2 (relative stereo) | > 1000 | > 1000 | – | 17
CN1CCc2cc(Cl)c(O)cc2[C@@H](c2ccccc2)C1 | – | 600 | – | –
Oc1cc2c(cc1O)CC(NCc1ccccc1)CC2 (configuration not stated) | > 1000 | 335 | > 10 | 25
Oc1ccc2c(c1O)CCC(NCc1ccccc1)C2 (configuration not stated) | > 1000 | > 1000 | > 1 | 38
CCCN1Cc2ccccc2[C@@H]2c3cc(O)c(O)cc3CC[C@H]21 | 326 | 27 | > 10 | 36
C=CCN1Cc2ccccc2[C@@H]2c3cc(O)c(O)cc3CC[C@H]21 | 328 | 182 | > 10 | 32
CCCN1CCC[C@@H]2Cc3n[nH]cc3C[C@H]21 | > 10000 | 49 | – | –
NC[C@@H]1O[C@H](c2ccccc2)Cc2c1ccc(O)c2O | 0.9 | 41 | – | 96
NC[C@@H]1O[C@H](C23CC4CC(CC(C4)C2)C3)Cc2c1ccc(O)c2O | – | – | – | 92
CN1Cc2ccccc2[C@@H]2c3ccc(O)c(O)c3CC[C@H]21 | 477 | 61 | > 10 | 22
